Rows were chosen to be rich in hits. Some 2.2% of all compounds tested hit in one or more screens of this group.
M18AAP inhibitor: blocks P. falciparum M18 aspartyl aminopeptidase | recombinant PfM18AAP, H-Glu-NHMec fluorogenic cleavage | inhibition, % at 7.35 µM | 1.2% of 290,000 active;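 active means inhibition above the campaign mean inhibition over all tested compounds plus 3 SD, cut at about 28% in these data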;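 further: 0% = plate median of test compound wells and 100% = 2 mM ZnCl2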
PfGluPho inh: PfG6PD (Plasmodium falciparum) enzyme inhibition | PfGluPho enzyme, NADPH resazurin-diaphorase fluorescence | inhibition, % at 20 µM | 0.78% of 350,000 active | AID 504690;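 active means inhibition reaching at least a set limit at 20 µM in the primary screen, cut at about 59% in these data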;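 further: 0% = DMSO wells with substrate and 100% = DMSO wells lacking glucose-6-phosphate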
Neddyl block: inhibitors of human cullin neddylation | 0.58% of 360,000 active | AID 651699 | inhibition, % at 25 µM | TR-FRET cullin neddylation, biochemical | P61081+Q13564; in the data active means inhibition above about 36%
HKDC1 inhibitor: inhibitors of human hexokinase HKDC1; 0.16% of 340,000 active; recombinant HKDC1, G6PDH/diaphorase resazurin coupled fluorescence; inhibition, % at 20 µM; Q2TB90; AID 493160;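 active means inhibition above about 35% when tested at 20 µM, limit read from the data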;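 further: plate controls were DMSO wells with enzyme for no effect and DMSO wells lacking enzyme for full effect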
Target sequence (Q2TB90 whole entry, looked up): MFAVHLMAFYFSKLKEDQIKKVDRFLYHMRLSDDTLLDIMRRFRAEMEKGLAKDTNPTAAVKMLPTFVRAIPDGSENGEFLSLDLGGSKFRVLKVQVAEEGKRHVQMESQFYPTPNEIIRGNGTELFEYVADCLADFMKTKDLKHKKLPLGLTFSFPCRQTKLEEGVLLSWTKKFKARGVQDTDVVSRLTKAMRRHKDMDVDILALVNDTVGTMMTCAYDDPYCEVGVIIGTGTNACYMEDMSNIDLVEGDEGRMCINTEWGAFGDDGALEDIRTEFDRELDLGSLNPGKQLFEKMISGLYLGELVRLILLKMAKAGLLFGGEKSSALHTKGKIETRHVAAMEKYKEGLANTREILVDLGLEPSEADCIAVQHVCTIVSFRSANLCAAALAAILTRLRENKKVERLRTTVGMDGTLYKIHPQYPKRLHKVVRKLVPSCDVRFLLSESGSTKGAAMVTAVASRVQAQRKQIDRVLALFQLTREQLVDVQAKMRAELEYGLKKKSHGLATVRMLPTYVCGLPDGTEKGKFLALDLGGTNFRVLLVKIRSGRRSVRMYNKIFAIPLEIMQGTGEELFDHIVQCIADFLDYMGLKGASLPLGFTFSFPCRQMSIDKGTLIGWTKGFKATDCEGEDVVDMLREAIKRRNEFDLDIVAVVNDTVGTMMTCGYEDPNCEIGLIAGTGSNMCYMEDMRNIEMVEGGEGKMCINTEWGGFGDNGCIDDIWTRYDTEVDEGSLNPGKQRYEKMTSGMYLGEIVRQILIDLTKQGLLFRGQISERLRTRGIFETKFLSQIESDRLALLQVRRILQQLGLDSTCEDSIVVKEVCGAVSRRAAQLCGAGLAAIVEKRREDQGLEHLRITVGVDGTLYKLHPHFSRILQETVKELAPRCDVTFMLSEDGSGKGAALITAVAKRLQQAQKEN
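Assay system – recombinant HKDC1 (HK5) hexokinase enzyme, produced in-house · Input – HKDC1 at 5 µg/mL · Reagent – glucose plus 1 mM ATP as hexokinase substrates · Timing – 90 min reaction incubation at room temperature, dark · Measured by – G6PDH/diaphorase-coupled fluorescence, 1 mM NADP, 100 µM resazurin, 525/613 nm · Benchmarks – DMSO-enzyme wells negative, buffer-substituted wells positive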
PfG6PD confirm: confirmation of Plasmodium falciparum G6PD inhibitors; 34% of 2,400 active; shares compounds with PfGluPho inh; recombinant PfGluPho, NADPH-diaphorase-resazurin fluorescence; inhibition, % at 20 µM;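 active means inhibition of at least 50% at 20 µM in any single replicate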;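 further: 0% = DMSO with substrate and 100% = DMSO lacking glucose-6-phosphate substrate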
Diaph ctr 10uM: diaphorase inhibition or oxidation at 10 uM NADPH. shares compounds with PfGluPho inh. 39% of 820 active. diaphorase-coupled resazurin reduction, fluorescence, NADPH 10 uM. inhibition, % at 20 µM;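 active means average inhibition reaching 50% or more with the compound at 20 µM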;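 further: resorufin red fluorescence formed as diaphorase reduces resazurin using NADPH; 0% = DMSO with enzyme and 100% = DMSO without enzyme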
Diaphorase 30uM: counter-screen for P. falciparum G6PD inhibitors: diaphorase inhibitors, oxidizers. shares compounds with PfGluPho inh. Diaphorase/resazurin coupled assay, resorufin fluorescence, 30 uM NADPH. inhibition, % at 20 µM. 29% of 820 active;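 active means inhibition averaging 50% or more, tested at 20 µM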;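 further: 0% = DMSO with enzyme and 100% = DMSO wells lacking diaphorase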
Numbers without * were called inactive; · = not tested or not shown.

SMILES	M18AAP inhibitor	PfGluPho inh	Neddyl block	HKDC1 inhibitor	PfG6PD confirm	others
CC1=CC(=O)O[C@@H]1[C@@]1(C)C[C@H]2OC(=O)C[C@H]3[C@@H](C)C(=O)C(O)=C1[C@@]23CO	·	8	1	-2	·
Cc1cc(-n2c(C)cc(C(=O)COc3ccc(F)c(F)c3)c2C)no1	·	61*	12	7	9
Cc1noc(C)c1COC(=O)Cc1ccc(Cl)c(Cl)c1	-8	69*	3	2	33
CCOC(=O)C1=CNS(=O)(=O)NC1c1ccc(C)cc1 (stereo not given)	·	17	8	9	·
CCCCCCCCCCCCCCCC[N+](C)(C)CCN(Cc1ccc(OC)cc1)c1ncccn1	·	64*	7	-5	14
CC1=C(C)CS(=O)N(S(=O)(=O)c2ccc(Cl)cc2)C1 (stereo not given)	8	60*	1	9	49*	Diaph ctr 10uM=2;Diaphorase 30uM=3
O=C(NC1CCCCCC1)C(=S)N1CCCC1	-1	-6	-1	-5	·
CCCCNC(=O)CCCCC(=O)N/N=C/c1cccc(Cl)c1	-5	65*	-3	-8	11
O=C(NCCO)c1ccc2c3n(nc2c1)-c1ccc(Cl)cc1CO3	·	17	16	0	·
Cc1ccc(C=Nc2cccnc2N)cc1	13	7	27	-8	·
Cc1ccc(Nc2nc(-c3ccc(S(=O)(=O)N4CCOCC4)cc3)cs2)cc1	26	59	11	-8	42
CCn1c(-c2ccccc2O)n[nH]c1=S	19	14	7	-5	·
CN1C[C@@H]2C(c3ccccc3)C3(c4ccc(C#N)cc4)CC2(C3)[C@H]1c1ccccc1 (stereo not given in full)	·	1	1	3	·
CCN1CCN(C(=S)c2ccc(O)cc2)CC1	47*	70*	-7	-12	53*	Diaph ctr 10uM=-12;Diaphorase 30uM=-4
CCCCCc1cc(=O)[nH]c(=S)[nH]1	7	-1	3	-8	·
O=C(COC(=O)c1ccccc1C(=O)c1ccc(Cl)cc1)NCc1ccccc1	1	81*	-4	-6	45
CCN(CC)c1ccc(NC(=O)COc2ccccc2C#N)cc1S(=O)(=O)Nc1ccccc1OC	3	69*	3	-20	32
Nc1nc(SCc2ccccc2Cl)c2ncn(C3OC(CO)C(O)C3O)c2n1 (stereo not given)	·	4	8	-2	·
COC(=O)/C=c1/sc2nc3ccccc3n2c1=O	10	75*	-44	-32	40
COC(=O)CSc1nnc(NC(=O)c2ccc3c(c2)OCO3)s1	0	49	-14	-2	·
Cc1cccc(NC(=O)c2ccc(N(C)C3CCCCC3)c([N+](=O)[O-])c2)n1	-3	60*	-20	3	-9
CC(=NNC(=S)N1CCCC1)c1ccccn1	·	67*	-1	·	12
CN1CCN(C(=O)C[C@@H]2C[C@H]3c4cc(NC(=O)c5cccnc5)ccc4O[C@H]3[C@H](CO)O2)CC1	·	23	1	·	·
Cc1nc2ccc(Cl)cc2nc(C)/c1=N\O	0	60*	-18	2	11
O=C(Nc1ccc(C(F)(F)F)cc1)c1csc(-c2ccncc2)n1	-12	20	-9	-4	·
SMILES	M18AAP inhibitor	PfGluPho inh	Neddyl block	HKDC1 inhibitor	PfG6PD confirm	others
COc1ccc(-n2c(C)cc(C(=O)NC3CCCCC3)c2C)cc1	-8	71*	8	-5	38
O=C(Nc1nnc(CSCc2ccc(F)cc2)s1)c1cccc([N+](=O)[O-])c1	1	73*	-18	-3	44
CC(C)Cc1ccc(S(=O)(=O)N2CCN(c3ccccn3)CC2)cc1	-7	-6	-1	-4	·
O=[N+]([O-])c1ccc(Sc2cccc3cccnc23)c([N+](=O)[O-])c1	8	148*	-10	-30	99*	Diaph ctr 10uM=71*;Diaphorase 30uM=61*
Cc1cc2ncn(/N=C/c3ccc(-c4ccccc4)o3)c2cc1C	-16	73*	18	7	-23
CCOc1ccc(C(=S)NC2CCCCC2)cc1OC	24	62*	-4	-6	14
CNC(=O)c1ccc(CN(C)CC(=O)Nc2ccccc2C(=O)NC2CC2)cc1	·	4	-12	-2	·
Cc1ccc2nc(C)cc(N/N=C/c3ccccc3O)c2c1	0	17	32	-1	·
CCc1ccc(NC(=O)Nc2cc(C(=O)O)ccc2N2CC3CC(C2)c2cccc(=O)n2C3)cc1 (stereo not given)	-6	20	2	-1	·
CCOc1ccc(C2=Nn3c(nnc3-c3ccccc3OC)SC2)cc1	2	6	-9	0	·

High-throughput results: PubChem BioAssay, several laboratories
